Compound activity from PubChem BioAssay.
Shown are actives, neighbours in structure and some others; about 2.3% of the full set was active somewhere.
TRPC4 potent: TRPC4 (mouse) allosteric potentiation. Q9QUQ5. HEK293 TRPC4beta/mu-opioid, DAMGO EC20, Fluo-4 Ca2+ flux; hits give high values. actives 0.42% (n = 310,000). B-score at 10 µM;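 active = B-score of calcium response area above 5 SD of library B-scores, with initial fluorescence ratio within 5 SD of library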;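 note: B-score of integrated fluorescence ratio over time as area under calcium response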
Target sequence (Q9QUQ5 whole entry, looked up): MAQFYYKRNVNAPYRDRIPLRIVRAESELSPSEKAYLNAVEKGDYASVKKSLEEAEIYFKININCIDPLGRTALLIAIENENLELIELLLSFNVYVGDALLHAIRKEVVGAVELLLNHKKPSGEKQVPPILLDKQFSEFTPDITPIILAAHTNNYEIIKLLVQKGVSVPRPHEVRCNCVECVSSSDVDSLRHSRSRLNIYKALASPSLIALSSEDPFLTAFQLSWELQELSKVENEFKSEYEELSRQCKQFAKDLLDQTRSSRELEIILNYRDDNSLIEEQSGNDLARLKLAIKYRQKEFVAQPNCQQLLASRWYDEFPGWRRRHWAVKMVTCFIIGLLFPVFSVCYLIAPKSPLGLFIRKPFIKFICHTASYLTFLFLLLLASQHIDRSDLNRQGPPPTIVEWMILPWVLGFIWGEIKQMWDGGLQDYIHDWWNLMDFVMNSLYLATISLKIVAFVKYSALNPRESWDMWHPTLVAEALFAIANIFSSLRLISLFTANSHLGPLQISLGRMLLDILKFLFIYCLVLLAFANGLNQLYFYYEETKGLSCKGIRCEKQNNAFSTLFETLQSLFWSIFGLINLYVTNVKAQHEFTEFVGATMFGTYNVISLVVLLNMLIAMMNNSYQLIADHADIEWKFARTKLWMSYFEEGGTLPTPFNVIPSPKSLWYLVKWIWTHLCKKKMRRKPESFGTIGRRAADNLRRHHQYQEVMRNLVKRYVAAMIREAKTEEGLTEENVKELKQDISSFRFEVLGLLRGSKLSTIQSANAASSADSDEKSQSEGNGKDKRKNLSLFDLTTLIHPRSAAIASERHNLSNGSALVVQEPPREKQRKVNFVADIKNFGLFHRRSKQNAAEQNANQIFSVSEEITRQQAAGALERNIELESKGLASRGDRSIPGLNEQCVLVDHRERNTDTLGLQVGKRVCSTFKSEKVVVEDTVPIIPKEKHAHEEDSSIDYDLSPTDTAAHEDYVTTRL
TRPC4 inh: inhibitors of mouse TRPC4 channel. Q9QUQ5. HEK293 TRPC4beta/mu-opioid, DAMGO-evoked Fluo4 calcium flux; hits give low values. B-score at 10 µM. actives 0.39% (n = 300,000). AID 2247;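 active = B-score over 3 SD under the library average, no early fluorescence shift, positive overall ratio signal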
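Assay system: HEK293 cells with stable TRPC4beta plus mu-opioid receptor expression. Dosing: single dose. Measured by: Fluo4 Ca2+ flux fluorescence. Also added: DAMGO in two steps, submaximal then maximal. Read-out: B score from integrated Fluo4 fluorescence ratio.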
TRPC6 inh: mouse TRPC6 channel inhibition; HEK293-TRPC6, membrane potential dye, ACh-evoked depolarization; hits give low values; Q61143; AID 2553; actives 1.1% (n = 310,000); B-score at 10 µM;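 active = B-score under library mean minus 3 SD, initial fluorescence not abnormally high, positive integrated signal ratio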;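 note: B-score derived from integrated fluorescence ratio over the kinetic read; more negative B-score means stronger inhibition of depolarization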
TRPC6 act: activates the mouse TRPC6 cation channel; HEK293-TRPC6 membrane potential dye fluorescence; hits give high values; B-score at 10 µM; actives 0.13% (n = 310,000); AID 2550; Q61143;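 active = B-score of the integrated fluorescence ratio above library mean plus 3 SD, and starting fluorescence ratio within library mean plus 5 SD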;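 note: higher score means more depolarization so channel activation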
TRPC4 act: opens the mouse TRPC4 cation channel; AID 2237; HEK293 TRPC4beta/mu-opioid, Fluo4 calcium fluorescence; hits give high values; Q9QUQ5; actives 0.49% (n = 310,000); B-score at 10 µM;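 active = B-score above 5 SD of library B-scores, and initial fluorescence ratio not above library mean plus 5 SD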;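 note: positive B-score marks a calcium rise read as TRPC4 activation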
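Assay system: HEK293 cells stably co-expressing mouse TRPC4beta and mu-opioid receptor / Timing: Fluo4 dye loading 45 min at room temperature, 110 s recording / Signal: Fluo4 calcium-sensitive dye fluorescence, kinetic, 1 Hz baseline / Read-out: integrated baseline-normalised fluorescence ratio, converted to per-well B score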
TRPC4 spec 2: second selectivity test of TRPC6 inhibitors: effect on mouse TRPC4; shares compounds with TRPC6 inh; actives 42% (n = 920); inhibition, % at 10 µM; HEK293 TRPC4/MOR, membrane potential dye fluorescence; channel activated by saturating DAMGO dose;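 active = compounds whose fluorescence signal differed from control wells by over 3 SD, either direction, in both duplicate plates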
TRPC4 spec: tests whether TRPC6 inhibitors also affect mouse TRPC4 | shares compounds with TRPC6 inh | HEK293 TRPC4/mu-opioid, membrane potential fluorescence | activity change, negative = inhibition, % at 10 µM | actives 61% (n = 920) | AID 2777;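 active = rise or fall in signal beyond 3 SD of buffer-only wells in both replicate plates, either sign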;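 note: integrated kinetic ratio of fluorescence range over baseline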
HEK293 MPD ctr 2-1: second check of TRPC6 inhibitor effects in parental HEK293 cells; shares compounds with TRPC6 inh; parental HEK293 membrane potential dye fluorescence; maximal acetylcholine challenge after compound addition; signal change vs control, % at 10 µM; actives 31% (n = 920); AID 2779;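 active = membrane potential signal moving either way by over 3 SD of the maximum-effect control, in both duplicate plates, meaning non-specific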
HEK293 MPD ctr-1: counter-screen for TRPC6 inhibitors: effect in parental HEK293 cells. parental HEK293 membrane potential dye fluorescence. shares compounds with TRPC6 inh. membrane potential signal change, % at 10 µM. actives 60% (n = 920). AID 2780;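 active = membrane potential signal shifting up or down by more than 3 SD of buffer-only wells, on both duplicate plates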
HEK293 MPD ctr-2: parental HEK293 nonspecific activity of TRPC6 modulators; shares compounds with TRPC6 inh; membrane potential dye fluorescence; membrane potential signal change, % at 10 µM; actives 51% (n = 2,400);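 active = membrane potential signal moves up or down beyond 5 SD from buffer-only wells, on both duplicate plates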
HEK293 MPD ctr 2-2: parental HEK293 nonspecific activity of TRPC6 modulators, second screen | AID 488926 | membrane potential dye fluorescence; after compound, maximal acetylcholine stimulation | actives 14% (n = 2,400) | inhibition, % at 10 µM | shares compounds with TRPC6 inh;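 active = membrane potential signal drops by more than 5 SD from the mean control signal, in both duplicate plates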;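 note: plate controls were acetylcholine ECmax control wells for no effect and buffer only wells for full effect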
TRPC4/MOR mod: tests whether TRPC6 modulators also affect mouse TRPC4 | shares compounds with TRPC6 inh | HEK293 TRPC4/mu-opioid, membrane potential fluorescence | percent change from control (negative = decrease, positive = increase), % at 10 µM | actives 69% (n = 2,400) | AID 488927;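 active = membrane potential signal moved up or down beyond 5 SD of buffer control wells, in both duplicate plates, actives on both sides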;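 note: plate controls were assay buffer wells for no effect and DAMGO maximal-effect wells for full effect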
TRPC4/MOR inh 2: second selectivity test of TRPC6 modulators against mouse TRPC4; shares compounds with TRPC6 inh; inhibition, % at 10 µM; HEK293 TRPC4/mu-opioid, membrane potential dye fluorescence; stimulated with maximal-effect DAMGO; actives 55% (n = 2,400);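 active = drop in membrane potential signal beyond 5 SD of the control wells in both duplicate plates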;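 note: TRPC4 counter screen for TRPC6 hits run under conditions tuned for TRPC6 not TRPC4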
TRPC6 block conf: mouse TRPC6 inhibitor confirmation | shares compounds with TRPC6 inh | HEK293-TRPC6, membrane potential dye, ACh-evoked depolarization | inhibition, % at 10 µM | actives 43% (n = 3,300) | AID 488960;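 active = fluorescence ratio falls more than 5 SD below the full-stimulation control mean, in both duplicate runs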;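 note: integrated fluorescence ratio of peak minus minimum over baseline after agonist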
TRPC6 act conf: confirmation of mouse TRPC6 activators. shares compounds with TRPC6 inh. activation, % at 10 µM. AID 488961. actives 11% (n = 2,800). HEK293-TRPC6 membrane potential dye fluorescence, FDSS;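 active = ratio signal rise beyond 5 SD above unstimulated control wells' mean, seen in both duplicate runs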;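 note: plate controls were buffer EC0 wells for no effect and acetylcholine ECmax response for full effect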
* marks the source's active call; other numbers are inactive results; i = inactive; nt = not tested or not shown.

SMILES	TRPC4 potent	TRPC4 inh	TRPC6 inh	TRPC6 act	TRPC4 act	HEK293 MPD ctr-2	HEK293 MPD ctr 2-2	TRPC4/MOR mod	TRPC4/MOR inh 2	TRPC6 block conf	TRPC6 act conf	others
c1ccc(CN2CCN(C3=Nc4cccc5cccc3c45)CC2)cc1	i	i	-8.17*	i	i	-191.0%*	i	-50.5%*	71.5%*	68.0%*	i
c1csc(-c2noc(CN3CCc4sccc4C3)n2)c1	i	i	i	i	i	nt	nt	nt	nt	nt	nt
CC(C)C[C@H](NC(=O)[C@@H]1Cc2ccccc2CN1)C(=O)Nc1ccc(C(C)C)cc1	i	i	-5.21*	i	i	i	i	-12.0%*	68.0%*	i	i
CC1CCN(C(=O)c2ccc(COc3ccccc3Cl)o2)CC1	i	i	-6.25*	i	i	121.0%*	i	25.0%*	i	i	i
N#Cc1cc(NC(=O)c2ccc(F)cc2)c(=O)n2c1[nH]c1ccccc12	i	i	i	i	i	nt	nt	nt	nt	nt	nt
COC(C[C@H]1O[C@H]1[C@@H](O)[C@@H](C)OCc1ccccc1)OC	i	i	i	i	i	nt	nt	nt	nt	nt	nt
N#CC1C(C#N)N2CCCN2C1c1ccc(Br)cc1 (stereo unspecified)	i	i	i	i	i	nt	nt	nt	nt	nt	nt
COc1ccc(N(CC(=O)NCC2CCCO2)S(=O)(=O)c2ccccc2)cc1OC (stereo unspecified)	i	i	i	i	i	nt	nt	nt	nt	nt	nt
O=[N+]([O-])c1nn(-c2ccc3c(c2)OCCO3)n(O)c1=NC1CCN(Cc2ccccc2)CC1	i	i	-8.58*	i	i	nt	nt	nt	nt	i	i	TRPC4 spec 2=i;TRPC4 spec=i;HEK293 MPD ctr 2-1=i;HEK293 MPD ctr-1=i
CC1CCC2(CC1)C(Nc1cccc(Cl)c1)=NC(=S)N2CC#N (stereo unspecified)	i	i	i	i	i	nt	nt	nt	nt	nt	nt
CCCN1CCC(N(CCc2ccccc2)Cc2ccccc2)CC1	i	i	i	i	i	nt	nt	nt	nt	nt	nt
O=C(CCS(=O)(=O)c1ccc(Br)cc1)NC1CCCCCC1	i	i	i	i	i	nt	nt	nt	nt	nt	nt
O=C(NC1CCSc2ccccc21)c1cccc([N+](=O)[O-])c1 (stereo unspecified)	i	i	i	i	i	nt	nt	nt	nt	nt	nt
CN(C)CCCN(C(=O)c1cc2ccccc2oc1=O)c1nc2c(F)cccc2s1	i	i	-6.5*	i	i	i	i	-21.5%*	88.0%*	70.0%*	i
COc1cccc(NC(=O)CN(C)C(=O)c2ccccc2-c2nc3ccccc3s2)c1	i	i	i	i	i	nt	nt	nt	nt	nt	nt
COc1ccc(Sc2nc(-c3ccccn3)ncc2OC)cc1	i	i	-6.1*	i	i	-99.0%*	i	-15.0%*	i	i	i
CCOC(=O)c1sc2ncnc(N3CCN(CC)CC3)c2c1C	i	i	-5.52*	i	i	-128.0%*	i	-21.0%*	41.0%*	i	i
N#C/C(=C/c1ccc(N2CCOCC2)o1)c1ccc(Br)cc1	i	i	i	25.3*	i	568.0%*	i	152.0%*	i	i	116.0%*
CC1(c2ccc(Cl)cc2)NC(=O)N(CC(=O)Nc2ccc(N3CCCCC3)cc2)C1=O (stereo unspecified)	i	i	i	i	i	nt	nt	nt	nt	nt	nt
CCOC(=O)CCn1nc(-c2ccc(C)cc2)c2ccccc2c1=O	i	i	-5.55*	i	i	179.5%*	i	41.5%*	i	53.5%*	nt
COc1ccc2nc(C)cc(N3CCOCC3)c2c1	i	i	-11.6*	i	i	-427.5%*	100.0%*	-60.0%*	67.0%*	76.0%*	i
CCN(CC)CCn1c(NCc2ccco2)nc2ccccc21	i	i	i	i	i	nt	nt	nt	nt	nt	nt
Cc1cccc(N2CCN(S(=O)(=O)c3ccc(-c4ccc(=O)[nH]n4)o3)CC2)c1C	i	i	i	i	i	nt	nt	nt	nt	nt	nt
CC(=O)Nc1ccc(Nc2ccc3c4c(cc(=O)n3C)-c3ccccc3C(=O)c24)cc1	i	i	i	i	i	nt	nt	nt	nt	nt	nt
CC1=CC2=NC(=O)/C(=C\c3cc(C)n(-c4cccc(Cl)c4)c3C)C(=N)N2O1	i	i	i	i	i	nt	nt	nt	nt	nt	nt
COc1ccc(N2CCc3c(C)nc4c(OC)cccc4c32)cc1	i	i	-7.98*	i	i	nt	nt	nt	nt	58.2%*	i	TRPC4 spec 2=52.0%*;TRPC4 spec=-24.0%*;HEK293 MPD ctr 2-1=i;HEK293 MPD ctr-1=-320.0%*
COc1cccc(-c2nc(N3CCN(C)CC3)c3ccccc3n2)c1O	i	i	-9.91*	i	i	-217.5%*	i	-44.0%*	71.5%*	51.5%*	i
